ChEMBL document CHEMBL1133020, “Structure-based design, synthesis, and biological evaluation of novel pyrrolyl aryl sulfones: HIV-1 non-nucleoside reverse transcriptase inhibitors active at nanomolar concentrations” (J Med Chem, 2000)

What was measured:
MT4 [1] = test: 50% cytotoxic concentration against mock-infected MT-4 cells using MTT method; type: functional; details: Homo sapiens
Outline: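 Viability of mock-infected MT-4 cells run in parallel with the antiviral assay; viable cells counted by MTT; CC50 = dose (µM) reducing viability by 50%.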

MT4 [2] = test: Effective concentration against HIV-1 induced cytopathicity in MT-4 cells using MTT method; type: functional, cell-based; details: Homo sapiens
Outline: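 MT-4 cells acutely infected with HIV-1; inhibition of virus-induced cytopathicity; viable cells determined by MTT; EC50 = dose (µM) giving 50% protection from cytopathicity.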

[3] = Selectivity index, ratio of CC50 to EC50; type: functional
Outline: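 Ratio of CC50 (mock-infected MT-4 viability, MTT) to EC50 (protection of MT-4 cells from HIV-1 cytopathicity, MTT).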

Compound	CC50 (MT4 [1])	EC50 (MT4 [2])	Selectivity [3]
CCOC(=O)c1cc(COC)cn1S(=O)(=O)c1cc(Cl)ccc1N	> 200 µM	0.4 µM	> 500
C=Cc1cc(C(=O)OCC)n(S(=O)(=O)c2cc(Cl)ccc2N)c1	47 µM	0.17 µM	274
CCOC(=O)c1cc(C(C)O)cn1S(=O)(=O)c1cc(Cl)ccc1N (stereo unspecified)	115 µM	0.25 µM	460
CCOC(=O)c1cc(CO)cn1S(=O)(=O)c1cc(Cl)ccc1N	240 µM	0.045 µM	5330
CCOC(=O)c1cccn1S(=O)(=O)c1c(N)cccc1Cl	180 µM	72 µM	2.5
CCOC(=O)c1cc(CNc2ccccc2)cn1S(=O)(=O)c1cc(Cl)ccc1N	> 200 µM	3.1 µM	> 55.5
CC(C)OC(=O)c1cc(CO)cn1S(=O)(=O)c1cc(Cl)ccc1N	116 µM	0.1 µM	1160
CC(C)OC(=O)c1cc(CNc2ccccc2)cn1S(=O)(=O)c1cc(Cl)ccc1N	40 µM	0.2 µM	200
Cc1ccnc2c1NC(=O)c1cccnc1N2C1CC1 [NEVIRAPINE]	> 200 µM	0.35 µM	
CCOC(=O)c1cccn1S(=O)(=O)c1cc(Cl)ccc1-n1cccc1	110 µM	> 110 µM	
CCOC(=O)c1cc(COc2ccccc2)cn1S(=O)(=O)c1cc(Cl)ccc1N	> 200 µM	4.1 µM	> 49
CCOC(=O)c1cc(C)cn1S(=O)(=O)c1cc(Cl)ccc1N	> 200 µM	0.09 µM	> 2220
CCOC(=O)c1cccn1S(=O)(=O)c1cc(Cl)ccc1N	> 200 µM		> 1430
